Test results as given in paper PMC3502072 (Molecular cancer therapeutics, 2012).
“Also recorded” adds a separate entry of the source.

Assays:
[1] = test system: MM cells (RPMI-8226, NCI-H929, U266B1, MM.1S); experiment: CellTiter-Glo cell viability, multiple myeloma cell lines; assay type: cell-based, human; details: 24 h; for Concentrations that significantly reduced MM cell viability: RPMI-8226 cells
[2] = Pilot toxicity study, body condition scoring; assay type: in vivo, mice
In short: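 Pilot tolerability study in a small cohort of mice. Doses were chosen from a range based on NCI DTP toxicity data. A single dose was given, and toxicity was assessed qualitatively by body condition scoring.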

[3] = test system: NCI-H929 subcutaneous xenografted tumors; experiment: MM subcutaneous plasmacytoma model; assay type: in vivo, hairless SCID mice; details: for Tumor growth delay relative to vehicle-treated controls: 5 mg/kg
[4] = test system: PKC; details: cited from earlier work
[5] = target: CDK9 (Homo sapiens, UniProt P50750); details: cited from earlier work
CDK9 (Homo sapiens, UniProt P50750), sequence (P50750 whole entry): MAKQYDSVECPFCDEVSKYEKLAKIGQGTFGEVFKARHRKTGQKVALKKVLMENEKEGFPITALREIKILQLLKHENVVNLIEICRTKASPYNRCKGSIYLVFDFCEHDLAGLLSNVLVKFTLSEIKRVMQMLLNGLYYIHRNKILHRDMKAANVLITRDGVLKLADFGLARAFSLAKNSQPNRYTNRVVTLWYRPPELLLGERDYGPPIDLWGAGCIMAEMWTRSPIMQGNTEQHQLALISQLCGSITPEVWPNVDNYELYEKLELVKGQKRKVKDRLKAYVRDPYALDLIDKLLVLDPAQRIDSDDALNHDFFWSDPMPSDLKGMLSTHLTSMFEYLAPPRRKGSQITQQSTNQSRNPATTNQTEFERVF
CDK9 (Homo sapiens, UniProt P50750), sequence (O60563 whole entry partner): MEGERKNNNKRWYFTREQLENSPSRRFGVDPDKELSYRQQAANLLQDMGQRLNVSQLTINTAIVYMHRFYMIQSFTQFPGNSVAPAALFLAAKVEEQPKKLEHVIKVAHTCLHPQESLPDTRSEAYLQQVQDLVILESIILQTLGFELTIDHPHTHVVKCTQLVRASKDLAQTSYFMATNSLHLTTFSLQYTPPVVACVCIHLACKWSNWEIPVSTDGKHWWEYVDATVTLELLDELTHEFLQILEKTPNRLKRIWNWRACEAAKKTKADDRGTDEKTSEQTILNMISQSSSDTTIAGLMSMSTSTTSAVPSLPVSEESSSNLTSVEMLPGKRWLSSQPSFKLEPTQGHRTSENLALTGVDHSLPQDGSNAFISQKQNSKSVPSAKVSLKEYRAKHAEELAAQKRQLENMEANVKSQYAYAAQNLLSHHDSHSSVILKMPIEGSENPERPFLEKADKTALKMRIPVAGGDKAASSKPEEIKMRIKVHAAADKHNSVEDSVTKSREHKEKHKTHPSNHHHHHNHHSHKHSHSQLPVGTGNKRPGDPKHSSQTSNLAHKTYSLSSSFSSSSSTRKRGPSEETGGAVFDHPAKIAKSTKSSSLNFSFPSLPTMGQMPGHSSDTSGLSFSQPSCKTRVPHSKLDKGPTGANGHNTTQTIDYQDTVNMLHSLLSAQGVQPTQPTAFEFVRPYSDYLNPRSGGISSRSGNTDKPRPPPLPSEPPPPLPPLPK

[6] = test system: primary CD138-positive plasma cells from MM patient bone marrow biopsies; experiment: Cell viability of primary MM patient plasma cells; assay type: cell-based, human; details: 24 h; cells from 2 patients
In short: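 Bone marrow aspirates from MM patients were separated on Ficoll-Paque. CD138+ plasma cells were isolated with magnetic anti-CD138 beads, and purity was checked by FACS. Cells were cultured in RPMI 1640 with 10% FBS and gentamycin at 37°C and 5% CO2, then treated with the test compound at a range of concentrations for 24 h. Viability was read by CellTiter-Glo luminescence; mean ± S.E (n=3).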

[7] = test system: human cell lines derived from multiple tumor types; experiment: CellTiter-Glo cell viability, panel of tumor cell lines; assay type: cell-based
[8] = test system: H460, A172, HT29, HepG2, hFOB and MRC-5 cells; assay type: cell-based, human; details: 500 nM, 16 hours
[9] = test system: RPMI-8226 cells; experiment: Apoptosis, cleaved caspase-3 flow cytometry in MM cells; assay type: cell-based, human; details: 16 hours
[10] = test system: cyclin D1, c-Maf, c-Myc, L-Myc; experiment: Expression of MM oncogenes, Western blot and RT-PCR; assay type: cell-based, human; details: 250 nM
[11] = test system: NCI-H929 and CD138+ MM patient bone marrow cells; experiment: Cell viability, SLM6 with bortezomib; assay type: cell-based, human; details: single agents
[12] = Serum biochemistry and complete blood count in immunocompetent mice; assay type: in vivo; details: C57BL/6 mice
[13] = target: CDK9/cyclin K (Homo sapiens, UniProt P50750); details: read-out: IC50 CDK9/cyclin K kinase activity
CDK9/cyclin K, sequence (P50750 whole entry): as the sequence (P50750 whole entry) above
CDK9/cyclin K, sequence (O75909 whole entry partner): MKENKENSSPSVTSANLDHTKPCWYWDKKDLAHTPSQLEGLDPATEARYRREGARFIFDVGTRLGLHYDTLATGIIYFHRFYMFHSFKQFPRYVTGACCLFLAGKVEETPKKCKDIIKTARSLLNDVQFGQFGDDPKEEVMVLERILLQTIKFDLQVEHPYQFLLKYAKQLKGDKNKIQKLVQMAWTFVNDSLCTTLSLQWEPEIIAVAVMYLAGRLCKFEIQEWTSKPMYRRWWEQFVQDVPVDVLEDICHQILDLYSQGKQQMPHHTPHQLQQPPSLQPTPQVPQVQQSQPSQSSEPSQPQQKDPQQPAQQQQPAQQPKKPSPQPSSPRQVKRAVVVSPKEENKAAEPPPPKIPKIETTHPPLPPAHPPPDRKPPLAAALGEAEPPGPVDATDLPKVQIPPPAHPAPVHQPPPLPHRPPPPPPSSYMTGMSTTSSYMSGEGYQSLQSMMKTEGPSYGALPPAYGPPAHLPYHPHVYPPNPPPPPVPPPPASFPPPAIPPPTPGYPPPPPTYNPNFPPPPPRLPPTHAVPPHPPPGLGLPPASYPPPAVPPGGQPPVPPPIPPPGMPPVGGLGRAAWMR

[14] = test system: PKC; experiment: Phorbol ester-induced PKC and ERK phosphorylation in MM cells; assay type: cell-based, human; details: MM cells stimulated with phorbol-12-myristate-13-acetate
[15] = test system: CDK9; experiment: CDK9 signaling, Western blots in MM cells; assay type: cell-based, human; details: NCI-H929 cells, 2 hours
[16] = target: CDK4/cyclin D1 (Homo sapiens, UniProt P11802); experiment: HotSpot in vitro kinase assay CDK4/cyclin D1; assay type: biochemical; details: read-out: IC50 CDK4/cyclin D1
CDK4/cyclin D1, sequence (P11802 whole entry): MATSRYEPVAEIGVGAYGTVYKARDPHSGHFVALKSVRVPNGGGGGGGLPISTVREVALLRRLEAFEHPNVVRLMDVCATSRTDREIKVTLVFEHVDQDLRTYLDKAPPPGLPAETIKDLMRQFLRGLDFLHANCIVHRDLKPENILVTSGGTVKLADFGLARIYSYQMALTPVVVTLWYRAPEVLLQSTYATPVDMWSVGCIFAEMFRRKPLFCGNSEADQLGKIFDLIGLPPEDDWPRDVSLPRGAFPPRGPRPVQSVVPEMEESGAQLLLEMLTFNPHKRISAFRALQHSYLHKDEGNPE
CDK4/cyclin D1, sequence (P24385 whole entry partner): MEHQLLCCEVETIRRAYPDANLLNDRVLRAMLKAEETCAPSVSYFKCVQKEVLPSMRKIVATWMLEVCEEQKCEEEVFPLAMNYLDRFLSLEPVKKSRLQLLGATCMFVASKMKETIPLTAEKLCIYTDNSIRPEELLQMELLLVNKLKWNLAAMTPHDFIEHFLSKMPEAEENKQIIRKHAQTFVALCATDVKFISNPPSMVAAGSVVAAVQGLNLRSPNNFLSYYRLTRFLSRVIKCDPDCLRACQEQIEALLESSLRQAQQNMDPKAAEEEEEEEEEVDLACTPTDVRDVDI

[17] = target: CDK2/cyclin A (Homo sapiens, UniProt P24941); details: read-out: IC50 CDK2/cyclin A
[18] = target: CDK9/cyclin T1 (Homo sapiens, UniProt P50750); details: read-out: IC50 CDK9/cyclin T1 kinase activity
CDK9/cyclin T1, sequence (P50750 whole entry): as the sequence (P50750 whole entry) above
CDK9/cyclin T1, sequence (O60563 whole entry partner): as the sequence (O60563 whole entry partner) above

[19] = target: CDK1/cyclin B (Homo sapiens, UniProt P06493); experiment: HotSpot in vitro kinase assay CDK1/cyclin B; assay type: biochemical; details: read-out: IC50 CDK1/cyclin B
CDK1/cyclin B, sequence (P06493 whole entry): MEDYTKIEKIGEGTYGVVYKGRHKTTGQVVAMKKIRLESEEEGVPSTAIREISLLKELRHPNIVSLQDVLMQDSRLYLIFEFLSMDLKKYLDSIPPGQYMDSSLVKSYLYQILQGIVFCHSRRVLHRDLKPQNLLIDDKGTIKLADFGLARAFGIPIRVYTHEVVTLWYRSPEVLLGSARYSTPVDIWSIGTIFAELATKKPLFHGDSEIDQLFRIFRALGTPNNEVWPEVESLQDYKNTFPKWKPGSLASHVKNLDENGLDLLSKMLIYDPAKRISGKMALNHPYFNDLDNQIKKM
CDK1/cyclin B, sequence (P14635 whole entry partner): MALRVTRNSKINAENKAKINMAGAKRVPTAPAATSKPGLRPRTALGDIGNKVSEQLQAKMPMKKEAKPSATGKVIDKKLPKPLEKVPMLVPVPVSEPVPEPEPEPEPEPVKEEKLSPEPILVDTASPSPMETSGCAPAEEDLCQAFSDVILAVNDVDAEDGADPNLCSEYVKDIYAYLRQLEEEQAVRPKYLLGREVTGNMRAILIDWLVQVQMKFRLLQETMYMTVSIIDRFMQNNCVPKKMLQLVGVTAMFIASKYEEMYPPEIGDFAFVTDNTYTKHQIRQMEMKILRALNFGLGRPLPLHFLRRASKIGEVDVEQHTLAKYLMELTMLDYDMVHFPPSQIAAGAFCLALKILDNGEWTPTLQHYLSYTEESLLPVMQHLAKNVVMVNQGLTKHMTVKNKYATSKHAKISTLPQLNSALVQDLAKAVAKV

[20] = target: CDK7/cyclin H (Homo sapiens, UniProt P50613); experiment: HotSpot in vitro kinase assay CDK7/cyclin H; assay type: biochemical; details: read-out: IC50 CDK7/cyclin H
CDK7/cyclin H, sequence (P50613 whole entry): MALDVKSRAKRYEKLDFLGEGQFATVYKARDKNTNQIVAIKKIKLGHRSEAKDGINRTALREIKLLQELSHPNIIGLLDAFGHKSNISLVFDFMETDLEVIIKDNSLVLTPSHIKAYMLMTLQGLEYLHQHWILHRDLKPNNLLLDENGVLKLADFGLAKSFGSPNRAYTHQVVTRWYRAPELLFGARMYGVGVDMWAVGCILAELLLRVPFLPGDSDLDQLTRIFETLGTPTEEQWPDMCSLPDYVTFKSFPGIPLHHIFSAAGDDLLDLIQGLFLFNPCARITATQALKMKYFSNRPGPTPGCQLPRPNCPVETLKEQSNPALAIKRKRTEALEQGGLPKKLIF
CDK7/cyclin H, sequence (P51946 whole entry partner): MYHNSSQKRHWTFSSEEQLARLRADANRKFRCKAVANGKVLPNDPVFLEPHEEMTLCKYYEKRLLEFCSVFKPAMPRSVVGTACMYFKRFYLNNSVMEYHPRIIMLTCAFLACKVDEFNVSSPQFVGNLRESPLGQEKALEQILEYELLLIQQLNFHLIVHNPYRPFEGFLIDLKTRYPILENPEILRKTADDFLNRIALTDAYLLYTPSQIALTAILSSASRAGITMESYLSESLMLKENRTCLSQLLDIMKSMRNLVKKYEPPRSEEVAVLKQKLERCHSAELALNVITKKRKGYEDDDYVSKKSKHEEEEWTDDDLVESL
CDK7/cyclin H, sequence (P51948 whole entry partner): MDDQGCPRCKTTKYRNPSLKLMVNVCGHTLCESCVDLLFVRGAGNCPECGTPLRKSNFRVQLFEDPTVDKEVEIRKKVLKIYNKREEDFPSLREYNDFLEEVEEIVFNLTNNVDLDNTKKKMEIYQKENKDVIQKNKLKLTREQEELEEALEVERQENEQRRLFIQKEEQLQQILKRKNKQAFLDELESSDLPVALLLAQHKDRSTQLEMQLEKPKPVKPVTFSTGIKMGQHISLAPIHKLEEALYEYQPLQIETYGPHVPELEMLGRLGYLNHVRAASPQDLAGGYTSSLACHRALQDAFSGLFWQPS

[21] = test system: RPMI-8226/NIH-3T3 tumors; experiment: RPMI-8226-GFP/NIH-3T3 co-injection xenograft model
[22] = test system: CDK7; experiment: RNA polymerase II Ser5 phosphorylation; assay type: cell-based, human; details: NCI-H929 cells, 2 hours
[23] = cited from earlier work

## O=c1[nH]cc(F)c(=O)[nH]1 [5′-fluorouracil]
[1]
  Effect on MM cell viability: relatively insensitive

## [Cl-].[Li+] [LiCl, lithium chloride]
[1]
  Effect on MM cell viability: neither LiCl nor purvalanol A reduced MM cell viability; also recorded: relatively insensitive

## O=C1NC(=NCc2cccs2)S/C1=C\c1ccc2ncccc2c1 [RO3306]
[1]
  Effect on MM cell viability: relatively insensitive

## Cl.NNc1c(C(N)=O)c2c(N)ncnc2n1C1OC(CO)C(O)C1O (stereo not drawn) [SLM3 HCl]
[2]; single dose of 25 mg/kg
  Toxicity by body condition scoring: no overt toxicity
[3]; 25 mg/kg, weekly i.p.
  Effect on the growth of MM tumors: no effect

## NNc1c(C(N)=O)c2c(N)ncnc2n1[C@@H]1O[C@H](CO)[C@@H](O)[C@H]1O [SLM3]
[4]
  Activity against PKC in vitro: modest activity
[5]
  Activity against CDK9 in vitro: modest activity
[6]
  Activity on cell viability of primary plasma cells: confirmed this activity
[1]
  Effect on MM cell viability: superior activity compared to other nucleoside analogs
  Concentrations that significantly reduced MM cell viability: less than 250 nM
[1]; read-out: IC50, cell viability, MM cells
  IC50: 200 to 400 nM
[7]; MM cell lines and primary patient plasma cells vs other tumor types
  Sensitivity of MM cells relative to other tumor types: 3 to 10 times
[7]; read-out: IC50, cell viability, 24 h, breast, colon, lung, hepatocellular, glioma and one of two pancreatic cancer cell lines
  IC50: > 2000 nM
[8]
  Apoptosis (active caspase-3 positive cells): negligible levels of apoptosis
[9]; RPMI-8226, increasing concentrations
  Apoptotic marker cleaved caspase-3: dose-dependent increase

## N/C(=N\O)c1cn(C2OC(CO)C(O)C2O)c2ncnc(N)c12 (stereo not drawn) [SLM5]
[2]; single dose of 5 mg/kg
  Toxicity by body condition scoring: no overt toxicity
[3]; weekly i.p.
  Tumor growth delay relative to vehicle-treated controls: 7 days
[1]
  Concentrations that significantly reduced MM cell viability: less than 250 nM

## N/N=C(\N)c1cn(C2OC(CO)C(O)C2O)c2ncnc(N)c12 (stereo not drawn) [SLM6]
[10]; 6 hours, RPMI-8226 and U266B1 cells
  c-Myc and cyclin D1 mRNA transcripts (RT-PCR): decreased c-Myc and cyclin D1 mRNA transcripts
[10]; time course, U266B1, RPMI-8226, NCI-H929 cells
  Oncogene protein expression (Western blot): repressed the expression of cyclin D1 in U266B1 cells and c-Maf expression in RPMI-8226 cells; also recorded: repressed c-Myc protein levels in RPMI-8226 and NCI-H929 cells, and suppressed L-Myc expression in U266B1 cells
[11]
  Sensitivity of MM cell lines and primary patient plasma cells to single agent: sensitive
[12]
  Effects on normal hematopoiesis, complete blood count with differential: no effects on normal hematopoiesis in vivo other than modest thrombocytopenia
  Systemic toxicity by serum biochemistry: no signs of systemic toxicity
[13]
  IC50: 280 nM
[14]
  Phorbol ester-induced PKC or ERK phosphorylation: no effect
[15]
  Lowest concentration inhibiting phosphorylation of RNA polymerase II at Ser2: 250 nM
  Phosphorylation of CDK9 at Thr186: inhibited phosphorylation of CDK9 at Thr186
[16]
  IC50: > 10000 nM
[2]; single dose of 1 mg/kg
  Toxicity by body condition scoring: no overt toxicity
[17]
  IC50: < 300 nM
[18]
  IC50: 133 nM
[3]; 1 mg/kg i.p., 48 hours
  Apoptotic markers in tumors (immunohistochemistry): regions of intense cleaved caspase-3 and cleaved caspase-8 immunostaining
[3]; 1 mg/kg i.p., single dose on day 1
  Duration of sustained anti-tumor activity: 5 weeks
[1]
  Effect on MM cell viability: able to reduce the viability of MM cells
  Concentrations that significantly reduced MM cell viability: less than 250 nM
[19]
  IC50: < 300 nM
[20]
  IC50: > 10000 nM
[21]; 0.5 mg/kg, weekly i.p.
  Size of MM tumors relative to vehicle-treated controls: significantly reduced the size of MM tumors
  Time to evident anti-MM effects after first treatment: ≤ 7 days
[21]; repeated dosing, 0.5 mg/kg weekly i.p.
  Mouse body weight or body condition scoring: no effect
[22]
  Phosphorylation of RNA polymerase II at Ser5: no effect

## N=C(N)c1cn(C2OC(CO)C(O)C2O)c2ncnc(N)c12 (stereo not drawn) [SLM7]
[2]; single dose of 5 mg/kg
  Toxicity by body condition scoring: no overt toxicity
[3]; weekly i.p.
  Tumor growth delay relative to vehicle-treated controls: 7 days
[1]
  Concentrations that significantly reduced MM cell viability: less than 250 nM

## O=C1Cc2c([nH]c3ccc([N+](=O)[O-])cc23)-c2ccccc2N1 [alsterpaullone]
[1]
  Effect on MM cell viability: micromolar concentrations of alsterpaullone) were able to reduce the viability of MM cells

## CC(C)C[C@H](NC(=O)[C@H](Cc1ccccc1)NC(=O)c1cnccn1)B(O)O [bortezomib, reference compound]
[11]
  Sensitivity of MM cell lines and primary patient plasma cells to single agent: sensitive

## Nc1nc(Cl)nc2c1ncn2[C@H]1C[C@H](O)[C@@H](CO)O1 [cladribine]
[1]
  Effect on MM cell viability: relatively insensitive

## CN1CC[C@H](c2c(O)cc(O)c3c(=O)cc(-c4ccccc4Cl)oc23)[C@H](O)C1 [flavopiridol, reference compound]
[1]
  Effect on MM cell viability: able to reduce the viability of MM cells
[21]; 5.0 mg/kg, weekly i.p.
  Anti-MM activity in vivo: no anti-MM activity

## Nc1ccn([C@@H]2O[C@H](CO)[C@@H](O)C2(F)F)c(=O)n1 [gemcitabine]
[1]
  Effect on MM cell viability: relatively insensitive

## CC(C)[C@H](CO)Nc1nc(Nc2cccc(Cl)c2)c2ncn(C(C)C)c2n1 [purvalanol A]
[1]
  Effect on MM cell viability: neither LiCl nor purvalanol A reduced MM cell viability; also recorded: relatively insensitive

## CC[C@H](CO)Nc1nc(NCc2ccccc2)c2ncn(C(C)C)c2n1 [roscovitine]
[1]
  Effect on MM cell viability: relatively insensitive

## NC(=O)c1cn([C@@H]2O[C@H](CO)[C@@H](O)[C@H]2O)c2ncnc(N)c12 [sangivamycin, reference compound]
[4]
  Activity against PKC: known to inhibit PKC
[14]
  Phorbol ester-induced PKC or ERK phosphorylation: significantly reduced phosphorylation of both kinases
[23]
  Safety in humans, phase I trial: demonstrated the safety of this compound in humans
[1]
  Concentrations that significantly reduced MM cell viability: less than 250 nM
[9]; RPMI-8226, 500 nM
  MM cell apoptosis (cleaved caspase-3 positive cells): 60-80%
